Test results reported in ChEMBL document CHEMBL4251735, “New Hybrids Derived from Podophyllic Aldehyde and Diterpenylhydroquinones with Selectivity toward Osteosarcoma Cells” (ACS Med Chem Lett, 2018).
Calls of active or inactive are those of the source. No cut-off for these calls is given here.

Columns and labels:
MCF7 [1] = experiment: Cytotoxicity against human MCF7 cells after 72 hrs by MTT assay; format: functional, cell-based; details: for IC50: MCF7, 72 h
In short: (§1)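 MTT viability assay after 72 h incubation; IC50 reported as mean ± error from viability curves.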

MG-63 [2] = experiment: Cytotoxicity against human MG63 cells after 72 hrs by MTT assay; format: functional, cell-based; details: for IC50: MG-63, 72 h; in short: as §1
HT-29 [3] = experiment: Cytotoxicity against human HT-29 cells after 72 hrs by MTT assay; format: functional, cell-based; details: for IC50: HT-29, 72 h; in short: as §1
MCF7 [4] = experiment: Cytotoxicity against human MCF7 cells after 24 hrs by annexin-V-FITC/propidium iodide staining based flow cytometric method; format: functional, cell-based; details: MCF7, 24 h
In short: (§2)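 Flow cytometric cytotoxicity measured after 24 h exposure; IC50 derived. Viability was also plotted against drug concentrations from 0.1 to 100 µM over 24 h in HT-29, MCF-7 and MG-63.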

MG-63 [5] = experiment: Cytotoxicity against human MG63 cells after 24 hrs by annexin-V-FITC/propidium iodide staining based flow cytometric method; format: functional, cell-based; details: MG-63, 24 h; in short: as §2
HT-29 [6] = experiment: Cytotoxicity against human HT-29 cells after 24 hrs by annexin-V-FITC/propidium iodide staining based flow cytometric method; format: functional, cell-based; details: HT-29, 24 h; in short: as §2
MG-63 [7] = experiment: Induction of apoptosis in human MG63 cells assessed as viable cells at 1 uM after 24 hrs by annexin-V-FITC/propidium iodide staining based flow cytometric analysis (reference value: 89.58%); format: functional; details: MG-63, 24 h, read-out: Activity
MG-63 [8] = experiment: Induction of apoptosis in human MG63 cells assessed as total apoptotic cells at 1 uM after 24 hrs by annexin-V-FITC/propidium iodide staining based flow cytometric analysis (reference value: 10.42%); format: functional
MG-63 [9] = experiment: Cell cycle arrest in human MG63 cells assessed as increase in accumulation at G2/M phase at 1 uM after 24 hrs by propidium iodide staining based flow cytometric analysis relative to control; format: functional
In short: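 MG-63 cells incubated 24 h with compound at 1 µM alongside vehicle control (DMSO, <0.001%); DNA content measured by fluorescence flow cytometry, giving percentages of cells in G0/G1, S and G2/M; significance versus control tested at p < 0.001.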

MG-63 [10] = experiment: Induction of apoptosis in human MG63 cells assessed as increase in early apoptotic cells at 1 uM after 24 hrs by annexin-V-FITC/propidium iodide staining based flow cytometric analysis; format: functional, cell-based
In short: (§3)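 Apoptosis was assessed in MG-63 cells treated for 24 h at 1 µM, alongside a DMSO vehicle control (<0.001%). Cells were stained with annexin V and PI and analysed by flow cytometry. Populations were classed as early apoptotic (annexin+/PI-), late apoptotic/dead (annexin+/PI+) or living (annexin-/PI-). Total annexin+ percentage and the PI-/PI+ ratio were reported.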

MG-63 [11] = experiment: Induction of apoptosis in human MG63 cells assessed as increase in late apoptotic cells at 1 uM after 24 hrs by annexin-V-FITC/propidium iodide staining based flow cytometric analysis; format: functional, cell-based; in short: as §3
MG-63 [12] = experiment: Cell cycle arrest in human MG63 cells assessed as reduction in accumulation at G0/G1-phase at 1 uM after 24 hrs by propidium iodide staining based flow cytometric analysis relative to control; format: functional; parameters: scale not given: the % may be the effect or the level left
In short: (§4)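 MG-63 osteosarcoma cells exposed to test agent at 1 µM for 24 h, with a DMSO vehicle control (<0.001%). DNA content was measured by fluorescence flow cytometry, and cells were assigned to G0/G1, S and G2/M phases as percentage of the population. Significance versus control was tested at p < 0.001.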

MG-63 [13] = experiment: Cell cycle arrest in human MG63 cells assessed as reduction in accumulation at S-phase at 1 uM after 24 hrs by propidium iodide staining based flow cytometric analysis relative to control; format: functional; parameters: scale not given: the % may be the effect or the level left; in short: as §4

SMILES | IC50 (MCF7 [1]) | IC50 (MG-63 [2]) | IC50 (HT-29 [3]) | IC50 (MCF7 [4]) | IC50 (MG-63 [5]) | IC50 (HT-29 [6]) | viability at 1 µM (MG-63 [7]) | Activity (MG-63 [8]) | Activity (MCF7 [1]) | Activity (MG-63 [2]) | Activity (HT-29 [3]) | Activity (MG-63 [9]) | Activity (MG-63 [10]) | Activity (MG-63 [11]) | Activity (MG-63 [12]) | Activity (MG-63 [13]) | fold change (FC) (MG-63 [9])
C=C1CCC2[C@](C)(CCC[C@]2(C)C(=O)OCCCCCCOC(=O)[C@@H]2C(C=O)=Cc3cc4c(cc3[C@H]2c2cc(OC)c(OC)c(OC)c2)OCO4)[C@H]1CCc1ccc2c(OC(C)=O)ccc(OC(C)=O)c2c1 (stereo partly drawn) | 1000 nM | 2060 nM | 1910 nM | > 100000 nM | 44600 nM | 57600 nM | 88.8% | 11.24% | – | – | – | – | – | – | – | – | –
C=C1CCC2[C@](C)(CCC[C@]2(C)C(=O)OCCCBr)[C@H]1CCc1ccc2c(OC(C)=O)ccc(OC(C)=O)c2c1 (stereo partly drawn) | – | – | – | – | – | – | – | – | Active | Active | Active | – | – | – | – | – | –
C=C1CCC2[C@](C)(CCC[C@]2(C)C(=O)OC)[C@H]1CCc1ccc2c(OC(C)=O)ccc(OC(C)=O)c2c1 (stereo partly drawn) | 15 nM | 410 nM | 18 nM | 29900 nM | 1160 nM | 5650 nM | – | – | – | – | – | Active | – | – | – | – | –
C=C1CCC2[C@](C)(CCC[C@]2(C)C(=O)OCCCOC(=O)[C@@H]2C(C=O)=Cc3cc4c(cc3[C@H]2c2cc(OC)c(OC)c(OC)c2)OCO4)[C@H]1CCc1ccc2c(OC(C)=O)ccc(OC(C)=O)c2c1 (stereo partly drawn) | 2210 nM | 2230 nM | 1510 nM | > 100000 nM | 58200 nM | > 100000 nM | 75% | 25.03% | – | – | – | Active | – | – | – | – | –
COC(=O)[C@@H]1C(C=O)=Cc2cc3c(cc2[C@H]1c1cc(OC)c(OC)c(OC)c1)OCO3 [PODOPHYLLIC ALDEHYDE] | 480 nM | 60 nM | 29 nM | > 100000 nM | 1230 nM | > 100000 nM | 51.9% | 48.08% | – | – | – | Active | Active | Active | 100% | 100% | –
C=C1CCC2[C@](C)(CCC[C@]2(C)C(=O)OCc2ccc(CBr)cc2)[C@H]1CCc1ccc2c(OC(C)=O)ccc(OC(C)=O)c2c1 (stereo partly drawn) | – | – | – | – | – | – | – | – | Active | Active | Active | – | – | – | – | – | –
COc1cc([C@@H]2c3cc4c(cc3[C@H](O)[C@H]3COC(=O)[C@H]23)OCO4)cc(OC)c1OC [PODOFILOX] | 28 nM | 7 nM | 66 nM | > 100000 nM | 18300 nM | > 100000 nM | 51.4% | 48.56% | – | – | – | Active | – | – | – | – | –
C=C1CCC2[C@](C)(CCC[C@]2(C)C(=O)OCc2ccc(COC(=O)[C@@H]3C(C=O)=Cc4cc5c(cc4[C@H]3c3cc(OC)c(OC)c(OC)c3)OCO5)cc2)[C@H]1CCc1ccc2c(OC(C)=O)ccc(OC(C)=O)c2c1 (stereo partly drawn) | 1030 nM | 150 nM | 1440 nM | > 100000 nM | 500 nM | > 100000 nM | 10% | 89.96% | – | – | – | – | Active | Active | 100% | 100% | 5
C=C1CCC2[C@](C)(CCC[C@]2(C)C(=O)OCCCCCCBr)[C@H]1CCc1ccc2c(OC(C)=O)ccc(OC(C)=O)c2c1 (stereo partly drawn) | – | – | – | – | – | – | – | – | Active | Active | Active | – | – | – | – | – | –
